From ChEMBL document CHEMBL1944509, “Methyl-monofluorination of ibuprofen selectively increases its inhibitory activity toward cyclooxygenase-1 leading to enhanced analgesic activity and reduced gastric damage in vivo” (Bioorg Med Chem Lett, 2011)
Active and inactive are the calls of the source. The rule behind the calls is not given here.

Columns and labels:
[1] = Tmax in ICR mouse at 10 mg/kg, po; assay type: ADME, organism-based; set-up: dose 10 mg/kg, route oral; conditions: in vivo
[2] = Drug level in ICR mouse brain at 10 mg/kg, po after 1 hr by HPLC/MS/MS analysis; assay type: ADME, organism-based; set-up: dose 10 mg/kg, route oral; conditions: read-out: Drug uptake
[3] = Plasma concentration in ICR mouse at 10 mg/kg, po after 4 hrs by HPLC/MS/MS analysis; assay type: ADME, organism-based; set-up: dose 10 mg/kg, route oral
Rattus norvegicus [4] = experiment: Antiinflammatory activity in Wistar albino rat assessed as inhibition of carrageenan-induced paw edema at 33.6 mg/kg, ig administered 1 hr before carrageenan challenge measured after 1 to 24 hrs post carrageenan challenge by plethysmometer; assay type: functional, organism-based
Summary of the method: (§1)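 Male Wistar albino rats, 140–160 g, eight per group, dosed i.g. as a suspension in 0.5% CMC; controls get 0.5% CMC only. 1 h later, 0.1 ml of 0.1% carrageenan in 0.9% NaCl is injected into the sub-plantar region of the right hind paw. Paw volume is read by plethysmometer hourly to 6 h and at 24 h. Inhibition (%) = (Vc − Vt)/Vc × 100 on mean volume increase; mean ± SEM.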

[5] = Drug level in ICR mouse brain at 5 mg/kg, iv after 0.083 hrs by HPLC/MS/MS analysis; assay type: ADME, organism-based; set-up: dose 5 mg/kg, route intravenous; conditions: read-out: Drug uptake
[6] = Plasma concentration in ICR mouse at 10 mg/kg, po after 8 hrs by HPLC/MS/MS analysis; assay type: ADME, organism-based; set-up: dose 10 mg/kg, route oral
[7] = Plasma concentration in ICR mouse at 10 mg/kg, po after 6 hrs by HPLC/MS/MS analysis; assay type: ADME, organism-based; set-up: dose 10 mg/kg, route oral
Nucleic Acid [8] = experiment: Ratio of drug level in brain to plasma in ICR mouse at 5 mg/kg, iv after 0.5 hrs by HPLC/MS/MS analysis; assay type: ADME, organism-based; set-up: dose 5 mg/kg, route intravenous
[9] = Plasma concentration in ICR mouse at 10 mg/kg, po after 1 hr by HPLC/MS/MS analysis; assay type: ADME, organism-based; set-up: dose 10 mg/kg, route oral
[10] = Drug level in ICR mouse brain at 10 mg/kg, po after 0.5 hrs by HPLC/MS/MS analysis; assay type: ADME, organism-based; set-up: dose 10 mg/kg, route oral; conditions: read-out: Drug uptake
[11] = Drug level in ICR mouse brain at 10 mg/kg, po after 2 hrs by HPLC/MS/MS analysis; assay type: ADME, organism-based; set-up: dose 10 mg/kg, route oral; conditions: read-out: Drug uptake
[12] = Plasma concentration in ICR mouse at 5 mg/kg, iv after 8 hrs by HPLC/MS/MS analysis; assay type: ADME, organism-based; set-up: dose 5 mg/kg, route intravenous
[13] = Tmax in ICR mouse at 5 mg/kg, iv; assay type: ADME, organism-based; set-up: dose 5 mg/kg, route intravenous; conditions: in vivo
[14] = Drug level in ICR mouse brain at 5 mg/kg, iv after 1 hr by HPLC/MS/MS analysis; assay type: ADME, organism-based; set-up: dose 5 mg/kg, route intravenous; conditions: read-out: Drug uptake
[15] = AUC (0 to infinity) in ICR mouse at 5 mg/kg, iv; assay type: ADME, organism-based; set-up: time infinity, dose 5 mg/kg, route intravenous; conditions: plasma
Summary of the method: (§2)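 ICR mice given drug intravenously at 5 mg/kg or orally at 10 mg/kg. Parameters are taken from the plasma concentration–time profile: AUC(0–t), AUC(0–∞), MRT, Cmax and bioavailability.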

[16] = Drug level in ICR mouse brain at 10 mg/kg, po after 0.25 hrs by HPLC/MS/MS analysis; assay type: ADME, organism-based; set-up: dose 10 mg/kg, route oral; conditions: read-out: Drug uptake
Nucleic Acid [17] = experiment: Ratio of drug level in brain to plasma in ICR mouse at 10 mg/kg, po after 1 hr by HPLC/MS/MS analysis; assay type: ADME, organism-based; set-up: dose 10 mg/kg, route oral
Nucleic Acid [18] = experiment: Ratio of drug level in brain to plasma in ICR mouse at 5 mg/kg, iv after 2 hrs by HPLC/MS/MS analysis; assay type: ADME, organism-based; set-up: dose 5 mg/kg, route intravenous
[19] = Plasma concentration in ICR mouse at 10 mg/kg, po after 0.5 hrs by HPLC/MS/MS analysis; assay type: ADME, organism-based; set-up: dose 10 mg/kg, route oral
[20] = Mean residence time (0 to infinity) in ICR mouse at 5 mg/kg, iv; assay type: ADME, organism-based; set-up: dose 5 mg/kg, route intravenous; conditions: in vivo; summary of the method: as §2
[21] = Plasma concentration in ICR mouse at 5 mg/kg, iv after 0.25 hrs by HPLC/MS/MS analysis; assay type: ADME, organism-based; set-up: dose 5 mg/kg, route intravenous
Nucleic Acid [22] = experiment: Ratio of drug level in brain to plasma in ICR mouse at 10 mg/kg, po after 0.5 hrs by HPLC/MS/MS analysis; assay type: ADME, organism-based; set-up: dose 10 mg/kg, route oral
[23] = AUC (0 to t) in ICR mouse at 5 mg/kg, iv; assay type: ADME, organism-based; set-up: dose 5 mg/kg, route intravenous; conditions: plasma; summary of the method: as §2
[24] = Drug level in ICR mouse brain at 10 mg/kg, po after 4 hrs by HPLC/MS/MS analysis; assay type: ADME, organism-based; set-up: dose 10 mg/kg, route oral; conditions: read-out: Drug uptake
[25] = Drug level in ICR mouse brain at 5 mg/kg, iv after 0.25 hrs by HPLC/MS/MS analysis; assay type: ADME, organism-based; set-up: dose 5 mg/kg, route intravenous; conditions: read-out: Drug uptake
[26] = Plasma concentration in ICR mouse at 5 mg/kg, iv after 6 hrs by HPLC/MS/MS analysis; assay type: ADME, organism-based; set-up: dose 5 mg/kg, route intravenous
[27] = Oral bioavailability ICR mouse at 10 mg/kg; assay type: ADME, organism-based; conditions: in vivo; summary of the method: as §2
[28] = Cmax in ICR mouse at 10 mg/kg, po; assay type: ADME, organism-based; set-up: dose 10 mg/kg, route oral; conditions: in vivo; summary of the method: as §2
[29] = Plasma concentration in ICR mouse at 10 mg/kg, po after 2 hrs by HPLC/MS/MS analysis; assay type: ADME, organism-based; set-up: dose 10 mg/kg, route oral
Nucleic Acid [30] = experiment: Ratio of drug level in brain to plasma in ICR mouse at 5 mg/kg, iv after 0.25 hrs by HPLC/MS/MS analysis; assay type: ADME, organism-based; set-up: dose 5 mg/kg, route intravenous
[31] = Plasma concentration in ICR mouse at 10 mg/kg, po after 0.083 hrs by HPLC/MS/MS analysis; assay type: ADME, organism-based; set-up: dose 10 mg/kg, route oral
[32] = Drug level in ICR mouse brain at 5 mg/kg, iv after 2 hrs by HPLC/MS/MS analysis; assay type: ADME, organism-based; set-up: dose 5 mg/kg, route intravenous; conditions: read-out: Drug uptake
[33] = Mean residence time (0 to infinity) in ICR mouse at 10 mg/kg, po; assay type: ADME, organism-based; set-up: dose 10 mg/kg, route oral; conditions: in vivo; summary of the method: as §2
Nucleic Acid [34] = experiment: Ratio of drug level in brain to plasma in ICR mouse at 5 mg/kg, iv after 0.083 hrs by HPLC/MS/MS analysis; assay type: ADME, organism-based; set-up: dose 5 mg/kg, route intravenous
[35] = Plasma concentration in ICR mouse at 10 mg/kg, po after 0.25 hrs by HPLC/MS/MS analysis; assay type: ADME, organism-based; set-up: dose 10 mg/kg, route oral
Rattus norvegicus [36] = experiment: Antiinflammatory activity in Wistar albino rat assessed as inhibition of carrageenan-induced paw edema at 30 mg/kg intragastrically administered 1 hr before carrageenan challenge measured after 1 to 24 hrs post carrageenan challenge by plethysmometer; assay type: functional, organism-based; summary of the method: as §1
[37] = Plasma concentration in ICR mouse at 5 mg/kg, iv after 0.5 hrs by HPLC/MS/MS analysis; assay type: ADME, organism-based; set-up: dose 5 mg/kg, route intravenous
[38] = Plasma concentration in ICR mouse at 5 mg/kg, iv after 2 hrs by HPLC/MS/MS analysis; assay type: ADME, organism-based; set-up: dose 5 mg/kg, route intravenous
[39] = Plasma concentration in ICR mouse at 5 mg/kg, iv after 1 hr by HPLC/MS/MS analysis; assay type: ADME, organism-based; set-up: dose 5 mg/kg, route intravenous
[40] = Drug level in ICR mouse brain at 10 mg/kg, po after 0.083 hrs by HPLC/MS/MS analysis; assay type: ADME, organism-based; set-up: dose 10 mg/kg, route oral; conditions: read-out: Drug uptake
[41] = Plasma concentration in ICR mouse at 5 mg/kg, iv after 0.083 hrs by HPLC/MS/MS analysis; assay type: ADME, organism-based; set-up: dose 5 mg/kg, route intravenous
[42] = AUC (0 to t) in ICR mouse at 10 mg/kg, po; assay type: ADME, organism-based; set-up: dose 10 mg/kg, route oral; conditions: plasma; summary of the method: as §2
Nucleic Acid [43] = experiment: Ratio of drug level in brain to plasma in ICR mouse at 10 mg/kg, po after 0.25 hrs by HPLC/MS/MS analysis; assay type: ADME, organism-based; set-up: dose 10 mg/kg, route oral
[44] = AUC (0 to infinity) in ICR mouse at 10 mg/kg, po; assay type: ADME, organism-based; set-up: time infinity, dose 10 mg/kg, route oral; conditions: plasma; summary of the method: as §2
[45] = Cmax in ICR mouse at 5 mg/kg, iv; assay type: ADME, organism-based; set-up: dose 5 mg/kg, route intravenous; conditions: in vivo; summary of the method: as §2

CC(C)Cc1ccc([C@H](CF)C(=O)O)cc1
Tmax [1]: 15 min | concentration at 1 h [2]: 516 ng/g | concentration at 4 h [3]: 792 ng/mL | inhibition (Rattus norvegicus [4]): Active | concentration at 0.083 h [5]: 982 ng/g | concentration at 8 h [6]: 42.4 ng/mL | concentration at 6 h [7]: 102 ng/mL | BPR (Nucleic Acid [8]): 0.038 mL/g | concentration at 1 h [9]: 20900 ng/mL | concentration at 0.5 h [10]: 950 ng/g | concentration at 2 h [11]: 162 ng/g | concentration at 8 h [12]: 45.3 ng/mL | Tmax [13]: 4.8 min | concentration at 1 h [14]: 232 ng/g | AUC(0-inf) [15]: 23300 ng·h/mL | concentration at 0.25 h [16]: 1270 ng/g | BPR (Nucleic Acid [17]): 0.025 mL/g | BPR (Nucleic Acid [18]): 0.032 mL/g | concentration at 0.5 h [19]: 28500 ng/mL | MRT inf [20]: 49.8 min | concentration at 0.25 h [21]: 18000 ng/mL | BPR (Nucleic Acid [22]): 0.035 mL/g | AUC(0-t) [23]: 23300 ng·h/mL | concentration at 4 h [24]: 24.7 ng/g | concentration at 0.25 h [25]: 759 ng/g | concentration at 6 h [26]: 130 ng/mL | bioavailability [27]: 108% | Cmax [28]: 42100 ng/mL | concentration at 2 h [29]: 5310 ng/mL | BPR (Nucleic Acid [30]): 0.042 mL/g | concentration at 0.083 h [31]: 41800 ng/mL | concentration at 2 h [32]: 64.9 ng/g | MRT inf [33]: 57 min | BPR (Nucleic Acid [34]): 0.031 mL/g | concentration at 0.25 h [35]: 42100 ng/mL | inhibition (Rattus norvegicus [36]): Active | concentration at 0.5 h [37]: 13700 ng/mL | concentration at 2 h [38]: 2240 ng/mL | concentration at 1 h [39]: 6160 ng/mL | concentration at 0.083 h [40]: 1160 ng/g | concentration at 0.083 h [41]: 31600 ng/mL | AUC(0-t) [42]: 50200 ng·h/mL | BPR (Nucleic Acid [43]): 0.03 mL/g | AUC(0-inf) [44]: 50200 ng·h/mL | Cmax [45]: 31600 ng/mL
